For one compound, inhibition, IC50 and Selectivity ratio results are on record in ChEMBL document CHEMBL3297689, “Phenylalanine-Based Inactivator of AKT Kinase: Design, Synthesis, and Biological Evaluation” (ACS Med Chem Lett, 2014).

Assay [1] concerns the target T1, RAC-alpha serine/threonine-protein kinase (Homo sapiens, UniProt P31749). Briefly: Irreversible inhibition of AKT1 (unknown origin) Z'-LYTE kinase assay in presence of ATP. The note with it: TDE = time-dependent effect. Put shortly: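 Recombinant AKT1 activity read by the FRET-based Z′-LYTE kit, which measures phosphorylation of a peptide substrate. […] IC50 values are averages of three independent experiments with 95% confidence intervals.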

Assay [2] concerns the target T1, RAC-alpha serine/threonine-protein kinase. Description: Inhibition of AKT1 (unknown origin) after 1 hr by Z'-LYTE kinase assay in presence of 75 uM ATP.
The next assay relates to NCI-H460. Briefly: Growth inhibition of human NCI-H460 cells after 72 hrs by coulter counter method. The note with it: NCI-H460, 72 h. Format: functional, cell-based.
The target in assay [3] is cGMP-dependent protein kinase 1 (Homo sapiens) (UniProt Q13976). Description: Inhibition of PRKG1 (unknown origin) at 1 uM in presence of 100 uM ATP.
For assay [4], the target named is MAP kinase-activated protein kinase 2 (Homo sapiens) (UniProt P49137). Briefly: Inhibition of MAPKAPK2 (unknown origin) at 1 uM in presence of 100 uM ATP.
Chain of MAP kinase-activated protein kinase 2 (Homo sapiens) (P49137 whole entry, looked up): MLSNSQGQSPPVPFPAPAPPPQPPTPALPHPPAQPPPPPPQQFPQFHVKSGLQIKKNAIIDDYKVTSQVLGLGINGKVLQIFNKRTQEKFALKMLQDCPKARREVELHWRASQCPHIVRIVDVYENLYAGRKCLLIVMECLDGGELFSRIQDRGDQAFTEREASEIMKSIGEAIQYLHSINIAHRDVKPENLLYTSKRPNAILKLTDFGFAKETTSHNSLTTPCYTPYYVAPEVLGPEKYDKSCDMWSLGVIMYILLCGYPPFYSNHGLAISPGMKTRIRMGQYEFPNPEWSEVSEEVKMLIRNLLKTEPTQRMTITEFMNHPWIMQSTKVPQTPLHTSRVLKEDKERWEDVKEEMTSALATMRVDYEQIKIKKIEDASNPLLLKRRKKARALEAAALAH
Assay [5] concerns the target Ribosomal protein S6 kinase alpha-5 (Homo sapiens) (UniProt O75582). Briefly: Inhibition of MSK1 (unknown origin) at 1 uM in presence of 100 uM ATP.
Assay [6] concerns the target Hepatocyte growth factor receptor (Homo sapiens) (UniProt P08581). Briefly: Inhibition of MET (unknown origin) at 1 uM in presence of 100 uM ATP.
For assay [7], the target named is Serine/threonine-protein kinase MARK1 (Homo sapiens) (UniProt Q9P0L2). Briefly: Inhibition of MARK1 (unknown origin) at 1 uM in presence of 100 uM ATP.
Assay [8] concerns the target cAMP-dependent protein kinase catalytic subunit PRKX (Homo sapiens) (UniProt P51817). Briefly: Inhibition of PRKX (unknown origin) at 1 uM in presence of 100 uM ATP.
Assay [9] deals with Mitogen-activated protein kinase 3 (Homo sapiens) (UniProt P27361). Description: Inhibition of MAPK3 (unknown origin) at 1 uM in presence of 100 uM ATP.
Chain of Mitogen-activated protein kinase 3 (Homo sapiens) (P27361 whole entry): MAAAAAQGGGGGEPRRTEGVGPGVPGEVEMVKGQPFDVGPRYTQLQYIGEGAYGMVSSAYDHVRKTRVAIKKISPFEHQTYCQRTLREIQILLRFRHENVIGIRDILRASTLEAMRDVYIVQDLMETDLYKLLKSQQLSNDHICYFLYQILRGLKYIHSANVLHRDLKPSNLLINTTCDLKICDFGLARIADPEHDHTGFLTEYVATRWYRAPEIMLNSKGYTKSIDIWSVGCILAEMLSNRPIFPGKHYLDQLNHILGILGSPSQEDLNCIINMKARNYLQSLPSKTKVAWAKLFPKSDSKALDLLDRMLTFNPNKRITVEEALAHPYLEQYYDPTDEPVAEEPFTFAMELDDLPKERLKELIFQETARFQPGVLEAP
The target in assay [10] is 3-phosphoinositide-dependent protein kinase 1 (Homo sapiens) (UniProt O15530). Briefly: Inhibition of PDK1 (unknown origin) at 1 uM in presence of 100 uM ATP.
The target in assay [11] is Tyrosine-protein kinase CSK (Homo sapiens) (UniProt P41240). Briefly: Inhibition of CSK (unknown origin) at 1 uM in presence of 100 uM ATP.
Chain of Tyrosine-protein kinase CSK (Homo sapiens) (P41240 2-450 limits assumed): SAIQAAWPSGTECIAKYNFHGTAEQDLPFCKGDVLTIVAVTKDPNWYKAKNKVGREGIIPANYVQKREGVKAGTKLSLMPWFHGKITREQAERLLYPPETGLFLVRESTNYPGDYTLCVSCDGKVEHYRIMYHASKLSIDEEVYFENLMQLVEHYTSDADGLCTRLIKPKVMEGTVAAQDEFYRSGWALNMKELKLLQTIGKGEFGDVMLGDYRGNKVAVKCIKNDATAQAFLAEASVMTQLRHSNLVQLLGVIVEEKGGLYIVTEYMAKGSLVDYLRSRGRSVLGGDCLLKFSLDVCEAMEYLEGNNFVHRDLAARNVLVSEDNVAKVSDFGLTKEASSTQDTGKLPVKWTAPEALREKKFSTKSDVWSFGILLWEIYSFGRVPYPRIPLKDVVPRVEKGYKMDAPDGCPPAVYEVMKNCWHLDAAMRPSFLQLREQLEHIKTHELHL
The species named for assay [12] is Homo sapiens. Description: Inhibition of PKAalpha (unknown origin) at 1 uM in presence of 100 uM ATP.
Assay [13] deals with Tyrosine-protein kinase ABL1 (Homo sapiens) (UniProt P00519). Briefly: Inhibition of ABL1 (unknown origin) at 1 uM in presence of 100 uM ATP.
Chain of Tyrosine-protein kinase ABL1 (Homo sapiens) (P00519 whole entry): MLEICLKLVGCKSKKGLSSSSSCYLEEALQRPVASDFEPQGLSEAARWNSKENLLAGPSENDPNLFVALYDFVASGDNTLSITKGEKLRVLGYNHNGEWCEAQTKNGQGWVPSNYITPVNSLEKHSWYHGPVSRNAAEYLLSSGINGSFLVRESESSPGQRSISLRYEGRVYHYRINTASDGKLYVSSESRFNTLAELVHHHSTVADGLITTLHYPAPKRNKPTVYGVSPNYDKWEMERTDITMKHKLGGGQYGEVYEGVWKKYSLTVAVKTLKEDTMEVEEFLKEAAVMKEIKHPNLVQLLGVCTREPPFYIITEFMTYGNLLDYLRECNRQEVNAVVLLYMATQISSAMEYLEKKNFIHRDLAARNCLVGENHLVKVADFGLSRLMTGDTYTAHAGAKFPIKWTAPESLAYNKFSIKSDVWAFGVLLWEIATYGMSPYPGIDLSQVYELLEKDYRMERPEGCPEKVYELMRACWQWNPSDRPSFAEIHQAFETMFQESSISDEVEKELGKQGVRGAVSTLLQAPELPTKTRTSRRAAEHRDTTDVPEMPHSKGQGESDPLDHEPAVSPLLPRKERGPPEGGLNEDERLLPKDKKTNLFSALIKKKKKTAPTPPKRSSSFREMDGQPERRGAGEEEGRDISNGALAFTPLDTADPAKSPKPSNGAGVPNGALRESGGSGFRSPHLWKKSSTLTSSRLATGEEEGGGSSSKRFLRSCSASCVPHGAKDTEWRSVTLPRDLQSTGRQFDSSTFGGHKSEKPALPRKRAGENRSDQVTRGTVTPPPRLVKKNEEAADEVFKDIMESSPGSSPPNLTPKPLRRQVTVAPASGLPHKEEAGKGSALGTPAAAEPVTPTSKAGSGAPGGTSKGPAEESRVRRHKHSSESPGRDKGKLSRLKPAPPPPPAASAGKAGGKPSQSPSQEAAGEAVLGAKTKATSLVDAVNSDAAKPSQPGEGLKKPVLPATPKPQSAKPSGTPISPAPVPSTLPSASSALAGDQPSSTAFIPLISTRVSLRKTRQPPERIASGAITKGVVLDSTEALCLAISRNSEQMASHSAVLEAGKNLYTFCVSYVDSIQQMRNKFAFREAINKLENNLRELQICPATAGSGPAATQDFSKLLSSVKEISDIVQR
The target of assay [14] is Protein kinase C theta type (Homo sapiens) (UniProt Q04759). Description: Inhibition of PKCtheta (unknown origin) at 1 uM in presence of 100 uM ATP.
The target in assay [15] is Platelet-derived growth factor receptor alpha (Homo sapiens) (UniProt P16234). Briefly: Inhibition of PDGFRA (unknown origin) at 1 uM in presence of 100 uM ATP.
Assay [16] is filed under the species Homo sapiens. Description: Selectivity for AKT1 (unknown origin) over PKAalpha (unknown origin). In short, it runs like this:
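Selectivity is the PKAα IC50 divided by the AKT1 IC50. Both IC50s were measured in the FRET-based Z′-LYTE peptide-phosphorylation assay.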

T1 sequence (P31749 whole entry): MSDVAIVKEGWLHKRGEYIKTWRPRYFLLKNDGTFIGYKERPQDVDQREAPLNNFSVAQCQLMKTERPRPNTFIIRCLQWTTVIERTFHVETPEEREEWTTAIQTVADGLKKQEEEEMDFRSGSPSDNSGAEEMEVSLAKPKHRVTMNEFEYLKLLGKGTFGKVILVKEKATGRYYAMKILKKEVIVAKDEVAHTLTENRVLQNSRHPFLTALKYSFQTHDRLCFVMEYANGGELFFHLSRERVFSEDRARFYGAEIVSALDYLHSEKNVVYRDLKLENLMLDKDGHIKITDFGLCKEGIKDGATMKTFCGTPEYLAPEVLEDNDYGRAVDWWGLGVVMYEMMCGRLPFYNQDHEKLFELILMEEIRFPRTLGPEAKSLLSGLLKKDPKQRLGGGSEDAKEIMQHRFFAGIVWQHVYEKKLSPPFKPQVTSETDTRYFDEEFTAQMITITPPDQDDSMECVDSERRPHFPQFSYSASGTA
Chain of Hepatocyte growth factor receptor (Homo sapiens) (P08581 whole entry): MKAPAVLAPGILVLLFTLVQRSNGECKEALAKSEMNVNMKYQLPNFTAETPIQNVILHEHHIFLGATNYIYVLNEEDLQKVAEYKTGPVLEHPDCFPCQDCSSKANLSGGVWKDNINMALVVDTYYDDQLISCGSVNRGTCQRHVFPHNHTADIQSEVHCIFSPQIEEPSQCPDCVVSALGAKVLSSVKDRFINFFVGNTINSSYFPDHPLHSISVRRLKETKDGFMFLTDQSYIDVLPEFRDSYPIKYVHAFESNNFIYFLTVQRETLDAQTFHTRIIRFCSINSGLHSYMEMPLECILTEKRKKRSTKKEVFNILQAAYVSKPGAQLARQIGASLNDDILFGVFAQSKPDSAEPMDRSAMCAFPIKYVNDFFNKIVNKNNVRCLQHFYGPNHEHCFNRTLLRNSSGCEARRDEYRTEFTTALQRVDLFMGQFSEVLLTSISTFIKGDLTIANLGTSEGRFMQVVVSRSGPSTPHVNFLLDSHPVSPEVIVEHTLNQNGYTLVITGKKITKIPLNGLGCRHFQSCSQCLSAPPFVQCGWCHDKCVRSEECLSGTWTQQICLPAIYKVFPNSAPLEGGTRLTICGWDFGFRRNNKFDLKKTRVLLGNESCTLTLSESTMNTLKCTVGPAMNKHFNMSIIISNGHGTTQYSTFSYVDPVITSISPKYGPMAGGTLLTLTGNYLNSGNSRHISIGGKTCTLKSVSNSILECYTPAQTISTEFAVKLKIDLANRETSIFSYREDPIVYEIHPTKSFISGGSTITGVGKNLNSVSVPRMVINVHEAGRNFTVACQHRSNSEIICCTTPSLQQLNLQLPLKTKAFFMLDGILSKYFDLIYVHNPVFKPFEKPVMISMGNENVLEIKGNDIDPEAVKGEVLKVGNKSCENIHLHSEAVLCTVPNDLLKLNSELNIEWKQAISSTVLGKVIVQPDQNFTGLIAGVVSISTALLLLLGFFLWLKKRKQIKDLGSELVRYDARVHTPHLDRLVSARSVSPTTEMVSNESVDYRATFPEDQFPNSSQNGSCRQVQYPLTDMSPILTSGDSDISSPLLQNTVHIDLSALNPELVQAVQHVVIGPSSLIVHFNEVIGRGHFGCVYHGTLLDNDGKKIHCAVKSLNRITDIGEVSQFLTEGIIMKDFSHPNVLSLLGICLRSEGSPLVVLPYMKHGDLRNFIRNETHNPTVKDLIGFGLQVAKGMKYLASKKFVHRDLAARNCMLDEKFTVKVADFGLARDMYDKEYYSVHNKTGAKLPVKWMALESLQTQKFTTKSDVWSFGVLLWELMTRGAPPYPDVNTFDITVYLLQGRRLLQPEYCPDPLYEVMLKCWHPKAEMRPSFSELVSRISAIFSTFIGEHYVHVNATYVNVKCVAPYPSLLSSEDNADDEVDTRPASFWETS
Chain of cAMP-dependent protein kinase catalytic subunit PRKX (Homo sapiens) (P51817 whole entry): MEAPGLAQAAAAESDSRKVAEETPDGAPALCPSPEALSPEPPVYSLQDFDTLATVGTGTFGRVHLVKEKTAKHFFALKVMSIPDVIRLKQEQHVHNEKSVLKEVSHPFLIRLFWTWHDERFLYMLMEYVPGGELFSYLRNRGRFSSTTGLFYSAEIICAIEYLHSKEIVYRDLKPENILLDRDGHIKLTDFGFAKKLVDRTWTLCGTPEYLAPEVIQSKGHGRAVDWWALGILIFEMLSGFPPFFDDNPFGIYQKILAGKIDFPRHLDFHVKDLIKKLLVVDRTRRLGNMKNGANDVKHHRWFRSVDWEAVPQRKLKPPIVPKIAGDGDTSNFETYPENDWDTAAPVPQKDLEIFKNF

As to `C=CC(=O)[C@H](Cc1ccccc1)NC(=O)OC(C)(C)C`, the inhibition result in assay [1] was “tde”; in assay [3], -4%; in assay [4], -7%; in [5], 10%; in assay [6], 11%; in assay [7], 4%. The inhibition in [8] is -1%; in [9], 8%; in assay [10], 15%; in assay [11], 8%; in the assay listed under Homo sapiens [12], -10%; in assay [13], 13%. Moreover, the inhibition is 3% in [14] and 0% in [15]. The figures for the IC50 (in assay [2]; with NCI-H460) were 0.58 µM and 22.9 µM, respectively. Besides, the Selectivity ratio in the assay listed under Homo sapiens [16] is 90.

A word on the inhibition: it is the drop in the measured response relative to a control, in per cent. As a reminder, the IC50 is the concentration at which inhibition is half-maximal.
